High-throughput results deposited in PubChem BioAssay by Johns Hopkins Ion Channel Center.
MrgX1 antag = blocks BAM8-22 activation of human MrgX1 receptor | MRGX1-HEK293 calcium flux, Fluo-4, BAM8-22 antagonism; hits give low values | B-score at 10 µM | Q96LB2 | 310,000 compounds, 1.3% hits;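 active means calcium-response B-score plate-corrected more than 3 library SD below zero, starting fluorescence within 5 deviations, no agonist response on first addition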;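 further: peak minus trough fluorescence over baseline after final BAM8-22 challenge near maximal dose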
Target sequence (Q96LB2 whole entry, looked up): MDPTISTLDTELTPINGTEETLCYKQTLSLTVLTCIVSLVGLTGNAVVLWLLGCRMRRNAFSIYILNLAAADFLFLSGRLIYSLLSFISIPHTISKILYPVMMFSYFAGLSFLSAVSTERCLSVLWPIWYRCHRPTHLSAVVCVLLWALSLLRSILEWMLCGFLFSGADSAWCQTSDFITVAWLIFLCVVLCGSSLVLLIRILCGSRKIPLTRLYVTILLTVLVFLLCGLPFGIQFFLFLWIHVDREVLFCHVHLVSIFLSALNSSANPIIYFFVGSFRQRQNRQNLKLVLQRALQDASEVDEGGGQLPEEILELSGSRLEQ
RGS4 inh = human RGS4 inhibition | P49798 | HEK293 M3R/RGS4 inducible, Fluo-4 calcium flux; hits give high values; triggered by carbachol at its EC20 | B-score at 10 µM | 310,000 compounds, 0.45% hits;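 active means B-score, a plate-corrected calcium signal, over three deviations above library mean, with baseline fluorescence within five deviations of library mean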;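 further: RGS4 expression induced by doxycycline in cells with stable M3 receptor; B-score is computed from the integrated fluorescence ratio over baseline after carbachol; higher B-score means a larger calcium signal and so more RGS4 inhibition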
Target sequence (P49798 whole entry, looked up): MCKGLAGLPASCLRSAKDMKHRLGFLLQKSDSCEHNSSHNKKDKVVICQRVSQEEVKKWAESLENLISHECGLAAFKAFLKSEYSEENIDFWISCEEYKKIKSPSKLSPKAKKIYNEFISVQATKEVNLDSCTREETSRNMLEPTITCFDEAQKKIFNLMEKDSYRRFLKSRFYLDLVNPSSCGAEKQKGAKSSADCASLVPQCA
MrgX1 agonist = activates human MrgX1 receptor signaling. Q96LB2. MrgX1-HEK293 cells, Fluo-4 calcium fluorescence, agonist mode; hits give high values. B-score at 10 µM. 310,000 compounds, 0.44% hits. AID 588627;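 active means calcium response B-score plate-corrected fluorescence ratio at least 3 library SD, with starting fluorescence B-score inside 5 SD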
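Assay system: stable human MrgX1 HEK293 cell line. Quantity: 15,000 cells per well. Schedule: cells plated overnight, dye loaded 0.5 h 37 °C, 0.5 h room temperature. Detection: Fluo-4 NW calcium-flux fluorescence, kinetic read. Read-out basis: peak-minus-minimum fluorescence over baseline, converted to B scores. Control set: positive and negative control wells on each plate.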
Kir21 inh = Kir2.1 (mouse) channel inhibition. HEK293-Kir2.1, FluxOR thallium flux fluorescence; hits give low values. B-score at 10 µM. 310,000 compounds, 0.85% hits;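 active means fluorescence ratio B-score at or below minus 3 SD of library scores, with starting-brightness B-score within 2 SD, cut at about -4.2 in these data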;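 further: channel flux triggered by added potassium and thallium sulfate stimulus; B-score of peak minus minimum fluorescence over baseline after thallium stimulus; more negative B-score means stronger Kir2.1 block with less thallium influx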
MrgX1 allo act = allosterically activates human MrgX1 receptor signaling | MrgX1-HEK293, Fluo-4 calcium flux, FDSS; hits give high values | B-score at 10 µM | 310,000 compounds, 0.63% hits | AID 588675;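 active means plate-corrected calcium response at least 3 library SD above typical, normal starting fluorescence, not activating the receptor alone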;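 further: compound read alongside a low EC10 to EC30 dose of BAM8-22 agonist; peak minus trough fluorescence over baseline measured at the second addition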
RGS4 act = RGS4 potentiation or activation; 310,000 compounds, 0.92% hits; B-score at 10 µM; HEK293 M3R/inducible RGS4, carbachol calcium flux Fluo4; hits give low values; AID 463111;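 active means B-score of the integrated calcium signal more than 4 SD below the library mean, with starting fluorescence not abnormally high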;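 further: negative B-score means reduced calcium response which marks RGS4 activation or potentiation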
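Material: Inducible-RGS4 HEK293 cells carrying M3 receptor; also added: carbachol at ECmax as muscarinic agonist stimulus; incubation: compound preincubation 20 min at room temperature before agonist; signal: Fluo4-AM (2 µM) calcium-flux fluorescence, kinetic read; measure: integrated calcium ratio converted to B score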
MrgX1 allo conf = reconfirmed allosteric activator of human MrgX1 receptor. shares compounds with MrgX1 allo act. MrgX1-HEK293, Fluo-4 calcium fluorescence, FDSS. activation (ratio percentage), % at 10 µM. 1,200 compounds, 13% hits. AID 602413;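 active means ratio at least 3 SD above the weak peptide control, stable starting fluorescence, no direct agonism earlier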;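 further: compound followed by low BAM8-22 agonist challenge near EC20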
HEK293 Ca flux = MrgX1 antagonist counter-screen hit in parental HEK293 cells; 4,000 compounds, 2% hits; fluorescence ratio F(max-min)/F0 at 10 µM; shares compounds with MrgX1 antag; Fluo-4 calcium fluorescence, FDSS;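 active means duplicate-averaged calcium fluorescence ratio at least three times the standard deviation of buffer wells, a nonspecific response in parental cells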
HEK293 Ca counter = activity in parental HEK293 cells without MrgX1 | shares compounds with MrgX1 antag | parental HEK293 calcium flux, Fluo-4 fluorescence ratio; hits give high values | fluorescence ratio F(max-min)/F0 at 10 µM | 4,000 compounds, 0.4% hits | AID 624114;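 active means calcium fluorescence ratio, averaged over duplicates, at least 3 SD of the buffer-well ratio, meaning a nonspecific response in receptor-free cells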;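 further: untransfected parental HEK293 lacking MrgX1 used as counterscreen for MrgX1 allosteric activators; fluorescence change taken during the second addition on a kinetic imager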
HEK293 Ca cntr2 = MrgX1 activator counter-screen hit in parental HEK293 cells. shares compounds with MrgX1 antag. Fluo-4 calcium fluorescence (FDSS); hits give high values. fluorescence ratio F(max-min)/F0 at 10 µM. 4,000 compounds, 8.7% hits;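 active means calcium fluorescence ratio at least three times the spread of buffer wells, meaning a non-specific response in parental cells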
* hit, by the source's call. Only some compounds are listed: those with a hit (about 4.1% of all), similar ones and a draw of the others.

How did O=C(Nc1nc2n(n1)C(c1ccccc1)CC(c1ccc(Cl)cc1)N2)c1ccco1 (centres undefined) do in these assays?
MrgX1 antag: inactive; RGS4 inh: inactive; MrgX1 agonist: inactive; Kir21 inh: -0.04; MrgX1 allo act: 7.3*; RGS4 act: inactive; MrgX1 allo conf: inactive; HEK293 Ca flux: inactive; HEK293 Ca counter: inactive; HEK293 Ca cntr2: inactive

How did Cc1ccn2c(NC3CCCC3)c(-c3ccncc3)nc2c1 do in these assays?
MrgX1 antag: inactive; RGS4 inh: inactive; MrgX1 agonist: inactive; Kir21 inh: -0.86; MrgX1 allo act: 7.3*; RGS4 act: inactive; MrgX1 allo conf: 14%*; HEK293 Ca flux: inactive; HEK293 Ca counter: inactive; HEK293 Ca cntr2: inactive

How did CC(C)C(C(=O)NCc1ccco1)N(C(=O)CNS(=O)(=O)c1ccccc1)C1CCCC1 (centres undefined) do in these assays?
MrgX1 antag: inactive; RGS4 inh: inactive; MrgX1 agonist: inactive; Kir21 inh: 0.11; MrgX1 allo act: inactive; RGS4 act: inactive

What do the screens show for `O=C(COC(=O)c1ccc2c(c1)OCCO2)NCCC1=CCCCC1`?
MrgX1 antag: inactive; RGS4 inh: inactive; MrgX1 agonist: inactive; Kir21 inh: -0.64; MrgX1 allo act: inactive; RGS4 act: inactive

Results for CCCCN1C(=O)NC(NC(=O)c2ccco2)(C(F)(F)F)C1=O (centres undefined) ?
MrgX1 antag: inactive; RGS4 inh: inactive; MrgX1 agonist: inactive; Kir21 inh: -0.44; MrgX1 allo act: inactive; RGS4 act: inactive

How did O=C(NC12CC3CC(CC(C3)C1)C2)c1cc(F)c(F)c(F)c1F do in these assays?
MrgX1 antag: inactive; RGS4 inh: inactive; MrgX1 agonist: inactive; Kir21 inh: -0.62; MrgX1 allo act: 6.6*; RGS4 act: inactive; MrgX1 allo conf: inactive; HEK293 Ca flux: inactive; HEK293 Ca counter: inactive; HEK293 Ca cntr2: inactive

Results for CCC(CC)C(=O)Nc1c(C(=O)N2CCN(c3ccccc3)CC2)oc2ccccc12 ?
MrgX1 antag: inactive; RGS4 inh: inactive; MrgX1 agonist: inactive; Kir21 inh: -0.9; MrgX1 allo act: inactive; RGS4 act: inactive

Results for O=C(Nc1ccc(F)cc1)C(=O)C1C(=O)Nc2ccccc21 (centres undefined) ?
MrgX1 antag: inactive; RGS4 inh: inactive; MrgX1 agonist: inactive; Kir21 inh: -0.05; MrgX1 allo act: 6.6*; RGS4 act: inactive; MrgX1 allo conf: inactive; HEK293 Ca flux: inactive; HEK293 Ca counter: inactive; HEK293 Ca cntr2: inactive

What do the screens show for `CCN(CC)S(=O)(=O)c1cccc(NC(=O)COC(=O)c2n[nH]c(=O)c3ccccc23)c1`?
MrgX1 antag: inactive; RGS4 inh: inactive; MrgX1 agonist: inactive; Kir21 inh: 1.4; MrgX1 allo act: inactive; RGS4 act: inactive

How did CC(=O)c1c(C)[nH]c(C2=NNC(=NCc3ccccc3)SC2)c1C do in these assays?
MrgX1 antag: inactive; RGS4 inh: inactive; MrgX1 agonist: inactive; Kir21 inh: 0.59; MrgX1 allo act: inactive; RGS4 act: inactive

Results for CC12CCC(C(=O)Nc3nc4ccccc4s3)(OC1=O)C2(C)C (centres undefined) ?
MrgX1 antag: inactive; RGS4 inh: inactive; MrgX1 agonist: inactive; Kir21 inh: 0.21; MrgX1 allo act: 29*; RGS4 act: inactive; MrgX1 allo conf: 2.1%*; HEK293 Ca flux: inactive; HEK293 Ca counter: inactive; HEK293 Ca cntr2: inactive
